Results taken from ChEMBL document CHEMBL3580590, “A Developability-Focused Optimization Approach Allows Identification of in Vivo Fast-Acting Antimalarials: N-[3-[(Benzimidazol-2-yl)amino]propyl]amides” (J Med Chem, 2015).
pIC50: −log10 of the molar value. ≈ marks a conversion by molar mass, not a printed value. Blank lines part the entries; values can stand above or below the compound they belong to. Calls of active or inactive are those of the source. The calls are words filed in the database; no cut-off is given here.

Experiments:
Plasmodium falciparum [1] = assay: Antimalarial activity against Plasmodium falciparum 3D7A infected in red blood cells assessed as inhibition of parasite growth after 24 hrs by [3H]hypoxanthine incorporation assay; assay type: functional, organism-based
Method in brief: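 P. falciparum 3D7 parasitized RBC (0.5% parasitemia, 2% hematocrit) in RPMI-1640 with 5% albumax and 5 μM hypoxanthine. 3H-hypoxanthine was then added for a further 24 h. Cells were harvested onto glass-fiber filters and incorporation was read by scintillation; IC50 was derived.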

[2] = Kinetic solubility of the compound in DMSO/phosphate buffered saline at pH 7.4 by chemiluminescent nitrogen detection method; assay type: physicochemical; settings: read-out: Kinetic_solubility
Method in brief: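 Kinetic solubility from DMSO stock solution in phosphate-buffered saline, pH 7.4, quantified by chemiluminescent nitrogen detection.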

[3] = target: Voltage-gated inwardly rectifying potassium channel KCNH2 (Homo sapiens, UniProt Q12809); assay: Inhibition of human ERG by IonWorks electrophysiology
[4] = Selectivity index, ratio of TC50 for human HepG2 cells to IC50 for Plasmodium falciparum 3D7A; assay type: toxicity, cell-based; settings: read-out: Selectivity Index
[5] = Cytotoxicity against human HepG2 cells by ATP bioluminescene method; assay type: cell-based; settings: read-out: TC50 (the source's name)
Plasmodium falciparum [6] = assay: Antimalarial activity against chloroquine and pyrimethamine-resistant Plasmodium falciparum V1/S assessed as inhibition of parasite growth; assay type: functional, organism-based
Method in brief: (§1)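 Growth inhibition by [3H]-hypoxanthine incorporation, which tracks parasite growth. Parasitised RBC culture (0.5% parasitemia, 2% haematocrit) in RPMI-1640 with 5% Albumax and 5 μM hypoxanthine, exposed to serial drug dilutions. Cells harvested onto glass-fibre filters, radioactivity counted, IC50 derived.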

Plasmodium falciparum [7] = assay: Antimalarial activity against chloroquine and pyrimethamine-resistant Plasmodium falciparum W2 assessed as inhibition of parasite growth; assay type: functional, organism-based; method in brief: as §1
[8] = Solubility of the compound in fasted state simulated intestinal fluid; assay type: ADME
Plasmodium falciparum [9] = settings: 3D70087/N9, 100 mg/kg
[10] = Clearance in CD1 mouse at 1 mg/kg, iv by LC-MS/MS analysis; assay type: ADME, organism-based; settings: in vivo
Method in brief: (§2)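 Mice were dosed IV at 1 mg/kg (0.1 mg/mL in 20% encapsine, 5% DMSO in saline) or PO at 10 mg/kg (1 mg/mL suspension in 1% methylcellulose), 10 mL/kg each. After IV dosing, blood was sampled from 5 min to 24 h. Blood was mixed 1:1 with 0.1% saponine and frozen at −80 °C. Samples were acetonitrile-extracted and analyzed by positive-ESI LC-MS/MS.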

Plasmodium falciparum [11] = assay: Antimalarial activity against erythrocytic stage of Plasmodium falciparum 3D70087/N9 infected in NSG mouse engrafted with human erythrocytes assessed as parasite killing at 100 mg/kg, po qd for 4 days starting from day 3 to day 6 after parasite infection measured 48 hrs after initiation of drug treatment by Giemsa-staining based microscopy; assay type: functional, organism-based
[12] = Oral bioavailability in CD1 mouse at 10 mg/kg administered via gavage by LC-MS/MS analysis; assay type: ADME, organism-based; settings: in vivo; method in brief: as §2

Voltage-gated inwardly rectifying potassium channel KCNH2, sequence (Q12809 whole entry): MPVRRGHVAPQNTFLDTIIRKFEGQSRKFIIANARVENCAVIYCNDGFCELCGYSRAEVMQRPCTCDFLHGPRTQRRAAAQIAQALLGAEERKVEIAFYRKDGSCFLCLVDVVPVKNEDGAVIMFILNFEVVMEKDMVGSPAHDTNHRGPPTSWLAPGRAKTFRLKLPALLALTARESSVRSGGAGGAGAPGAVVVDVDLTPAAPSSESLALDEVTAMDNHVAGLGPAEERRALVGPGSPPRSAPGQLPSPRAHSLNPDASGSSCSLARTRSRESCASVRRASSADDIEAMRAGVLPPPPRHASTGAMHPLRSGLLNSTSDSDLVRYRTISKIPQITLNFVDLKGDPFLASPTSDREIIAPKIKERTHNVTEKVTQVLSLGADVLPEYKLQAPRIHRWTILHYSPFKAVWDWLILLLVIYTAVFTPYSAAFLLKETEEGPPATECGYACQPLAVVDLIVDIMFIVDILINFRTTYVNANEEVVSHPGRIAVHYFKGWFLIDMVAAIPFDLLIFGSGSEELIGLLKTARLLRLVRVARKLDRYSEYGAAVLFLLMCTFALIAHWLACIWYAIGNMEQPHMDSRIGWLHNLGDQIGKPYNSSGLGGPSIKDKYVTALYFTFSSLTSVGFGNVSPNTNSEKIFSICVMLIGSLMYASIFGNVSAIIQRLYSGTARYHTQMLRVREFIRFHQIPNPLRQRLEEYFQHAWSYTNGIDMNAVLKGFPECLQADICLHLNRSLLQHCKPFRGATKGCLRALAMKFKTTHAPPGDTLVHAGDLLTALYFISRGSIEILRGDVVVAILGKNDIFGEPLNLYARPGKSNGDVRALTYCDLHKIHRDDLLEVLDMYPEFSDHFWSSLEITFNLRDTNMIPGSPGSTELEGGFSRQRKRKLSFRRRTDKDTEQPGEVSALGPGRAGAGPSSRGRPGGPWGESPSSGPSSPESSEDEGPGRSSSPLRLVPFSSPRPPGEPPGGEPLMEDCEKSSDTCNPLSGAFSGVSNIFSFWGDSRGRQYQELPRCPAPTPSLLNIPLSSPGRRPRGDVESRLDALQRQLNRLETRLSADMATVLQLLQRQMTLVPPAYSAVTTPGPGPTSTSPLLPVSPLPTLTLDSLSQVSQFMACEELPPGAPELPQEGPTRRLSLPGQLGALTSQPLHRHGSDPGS

SMILES: O=C(NCCCNc1nc2ccccc2[nH]1)c1cncc(Cl)c1
pIC50 (Plasmodium falciparum [1]): 6.34

SMILES: O=C(Cc1cccc(Cl)c1)NCCCNc1nc2ccccc2[nH]1
pIC50 (Plasmodium falciparum [1]): 6.18

SMILES: O=C(NCCCNc1nc2ccccc2[nH]1)c1cc(Cl)ccc1Cl
pIC50 (Plasmodium falciparum [1]): 5.92

SMILES: O=C(NCCCNc1nc2ccccc2[nH]1)C1CCOCC1
pIC50 (Plasmodium falciparum [1]): 5.58

SMILES: O=C(NCCCNc1nc2ccccc2[nH]1)c1cccnc1
pIC50 (Plasmodium falciparum [1]): < 5.30

SMILES: O=C(NCCCNc1nc2ccccc2[nH]1)c1ccncc1
pIC50 (Plasmodium falciparum [1]): < 5.30

SMILES: O=C(NCCCNc1nc2ccccc2[nH]1)C1CCC(O)CC1 (stereo unspecified)
pIC50 (Plasmodium falciparum [1]): < 5.30

SMILES: COc1cccc(C(=O)NCCCNc2nc3ccccc3[nH]2)c1
pIC50 (Plasmodium falciparum [1]): 6.03

SMILES: N#Cc1ccc2[nH]c(NCCCNC(=O)c3cc(Cl)cc(Cl)c3)nc2c1
pIC50 (Plasmodium falciparum [1]): 5.83

SMILES: Cc1cccc(C(=O)NCCCNc2nc3ccccc3[nH]2)c1
pIC50 (Plasmodium falciparum [1]): 6.01

SMILES: Cn1c(NCCCNC(=O)c2cc(Cl)cc(Cl)c2)nc2ccccc21
pIC50 (Plasmodium falciparum [1]): < 5.30

SMILES: O=C(NCCCCc1nc2ccccc2[nH]1)c1cc(Cl)cc(Cl)c1
pIC50 (Plasmodium falciparum [1]): < 5.30

SMILES: O=C(NCCCNc1nc2ccccc2[nH]1)c1cc(F)cc(F)c1
pIC50 (Plasmodium falciparum [1]): 6.49

SMILES: CS(=O)(=O)Nc1cccc(C(=O)NCCCNc2nc3ccccc3[nH]2)c1
pIC50 (Plasmodium falciparum [1]): < 5.30

SMILES: O=C(CCNC(=O)c1cc(Cl)cc(Cl)c1)Nc1nc2ccccc2[nH]1
pIC50 (Plasmodium falciparum [1]): 5.38

SMILES: O=C(NCCCNc1nc2ccccc2[nH]1)c1ccc(Cl)cc1
pIC50 (Plasmodium falciparum [1]): 5.97

SMILES: O=C(NCCCNc1nc2cc(F)ccc2[nH]1)c1cc(Cl)cc(Cl)c1
pIC50 (Plasmodium falciparum [1]): 6.92

SMILES: O=C(NCCCNc1nc2cccnc2[nH]1)c1cc(Cl)cc(Cl)c1
pIC50 (Plasmodium falciparum [1]): 5.60

SMILES: O=C(NC1CCN(c2nc3ccccc3[nH]2)C1)c1cc(Cl)cc(Cl)c1 (stereo unspecified)
pIC50 (Plasmodium falciparum [1]): < 5.30

SMILES: CN(CCCNc1nc2ccccc2[nH]1)C(=O)c1cc(Cl)cc(Cl)c1
pIC50 (Plasmodium falciparum [1]): < 5.30

SMILES: O=C(NCCCNc1nc2ccccc2[nH]1)c1cccc(CO)c1
pIC50 (Plasmodium falciparum [1]): < 5.30

SMILES: O=C(NCCCNc1nc2ccccc2[nH]1)c1ccc2c(c1)OCO2
pIC50 (Plasmodium falciparum [1]): 5.47

SMILES: O=C(NCCCCNc1nc2ccccc2[nH]1)c1cc(Cl)cc(Cl)c1
pIC50 (Plasmodium falciparum [1]): 6.40

solubility kinetic [2]: 64 µM (≈ 24.5 µg/mL)
SMILES: O=C(Nc1cccc(-c2nc3ccccc3[nH]2)c1)c1cc(Cl)cc(Cl)c1
pIC50 [3]: < 4.83
selectivity ratio [4]: 17.3
pIC50 (Plasmodium falciparum [1]): 5.82
CC50 [5]: 26.3 µM

SMILES: O=C(NC1(c2nc3ccccc3[nH]2)CC1)c1cc(Cl)cc(Cl)c1
pIC50 (Plasmodium falciparum [1]): < 5.30

SMILES: O=C(NCCCNc1nc2ccccc2[nH]1)c1cccc(CN2CCCC2)c1
pIC50 (Plasmodium falciparum [1]): < 5.30

SMILES: O=C(NCCCNc1nc2ccccc2[nH]1)c1cccc(C(F)(F)F)c1
pIC50 (Plasmodium falciparum [1]): 6.85

SMILES: Cc1ccc(C(=O)NCCCNc2nc3ccccc3[nH]2)s1
pIC50 (Plasmodium falciparum [1]): 5.74

SMILES: O=C(NCCCNc1nc2ccccc2[nH]1)C1CCCCC1
pIC50 (Plasmodium falciparum [1]): 5.74

solubility kinetic [2]: 349 µM (≈ 127 µg/mL)
SMILES: O=C(NCCCNc1nc2ccccc2[nH]1)c1ccnc(C(F)(F)F)c1
pIC50 (Plasmodium falciparum [1]): 6.60
CC50 [5]: > 100 µM

solubility kinetic [2]: 393 µM (≈ 158 µg/mL)
SMILES: CC(C)(C)OC(=O)N1CCC(C(=O)NCCCNc2nc3ccccc3[nH]2)CC1
pIC50 [3]: < 4.30
selectivity ratio [4]: > 111
pIC50 (Plasmodium falciparum [1]): 6.05
CC50 [5]: > 100 µM

SMILES: Cn1cccc1C(=O)NCCCNc1nc2ccccc2[nH]1
pIC50 (Plasmodium falciparum [1]): < 5.30

SMILES: COC(=O)c1cccc(C(=O)NCCCNc2nc3ccccc3[nH]2)c1
pIC50 (Plasmodium falciparum [1]): 6.20

SMILES: O=C(NCCCNc1nc2ccccc2[nH]1)c1ccccc1
pIC50 (Plasmodium falciparum [1]): 5.50

solubility kinetic [2]: 29 µM (≈ 12.2 µg/mL)
SMILES: COC(=O)c1ccc2[nH]c(NCCCNC(=O)c3cc(Cl)cc(Cl)c3)nc2c1
pIC50 (Plasmodium falciparum [1]): 6.82
CC50 [5]: 25.7 µM

SMILES: O=C(NCCCNc1nc2ccccc2[nH]1)c1cccc(Cl)c1
pIC50 (Plasmodium falciparum [1]): 6.52

SMILES: N#Cc1cccc(C(=O)NCCCNc2nc3ccccc3[nH]2)c1
pIC50 (Plasmodium falciparum [1]): 6.42

SMILES: O=C(NCCCNc1nc2ccccc2[nH]1)c1ccc2c(c1)OCCO2
pIC50 (Plasmodium falciparum [1]): 5.78

SMILES: O=C(NCCNc1nc2ccccc2[nH]1)c1cc(Cl)cc(Cl)c1
pIC50 (Plasmodium falciparum [1]): 5.74

SMILES: COc1c(Cl)cc(C(=O)NCCCNc2nc3ccccc3[nH]2)cc1Cl
pIC50 (Plasmodium falciparum [1]): 7.00

SMILES: CN(CCCNC(=O)c1cc(Cl)cc(Cl)c1)c1nc2ccccc2[nH]1
pIC50 (Plasmodium falciparum [1]): 5.74

SMILES: CN(C)Cc1ccc(C(=O)NCCCNc2nc3ccccc3[nH]2)cc1
pIC50 (Plasmodium falciparum [1]): 5.65

SMILES: CCc1nc(N)nc(N)c1-c1ccc(Cl)cc1 [PYRIMETHAMINE]
pIC50 (Plasmodium falciparum [6]): < 4.70
pIC50 (Plasmodium falciparum [1]): 7.17
pIC50 (Plasmodium falciparum [7]): < 4.70

SMILES: O=C(O)c1ccc2[nH]c(NCCCNC(=O)c3cc(Cl)cc(Cl)c3)nc2c1
pIC50 (Plasmodium falciparum [1]): < 5.30

SMILES: O=C(NCCCNc1nc2ccccc2[nH]1)C1CCNCC1
pIC50 (Plasmodium falciparum [1]): < 5.30

SMILES: O=C(NCCCNc1nc2ccccc2[nH]1)c1cccc(OC(F)(F)F)c1
pIC50 (Plasmodium falciparum [1]): 6.43

SMILES: CC(CNC(=O)c1cc(Cl)cc(Cl)c1)CNc1nc2ccccc2[nH]1 (stereo unspecified)
pIC50 (Plasmodium falciparum [1]): 6.28

SMILES: O=C(NCCCNc1nc2ccccc2[nH]1)c1ccc2c(c1)CCO2
pIC50 (Plasmodium falciparum [1]): 5.49

SMILES: O=C(NCCCNc1nc2ccccc2[nH]1)c1ccc(Cl)cc1Cl
pIC50 (Plasmodium falciparum [1]): 5.39

SMILES: COc1cc(OC)cc(C(=O)NCCCNc2nc3ccccc3[nH]2)c1
pIC50 (Plasmodium falciparum [1]): 6.48

SMILES: CN(C)C(=O)c1cccc(C(=O)NCCCNc2nc3ccccc3[nH]2)c1
pIC50 (Plasmodium falciparum [1]): < 5.30

solubility kinetic [2]: 322 µM (≈ 122 µg/mL)
SMILES: O=C(NCCCNc1nc2ccccc2[nH]1)c1ccc(CN2CCCC2)cc1
pIC50 (Plasmodium falciparum [1]): 5.64
CC50 [5]: > 100 µM

SMILES: N#Cc1ccc(C(=O)NCCCNc2nc3ccccc3[nH]2)cc1F
pIC50 (Plasmodium falciparum [1]): 5.86

SMILES: O=C(NCCCNc1nc2ccccc2[nH]1)c1cccc(O)c1
pIC50 (Plasmodium falciparum [1]): < 5.30

SMILES: CN1CCN(Cc2ccc(C(=O)NCCCNc3nc4ccccc4[nH]3)cc2)CC1
pIC50 (Plasmodium falciparum [1]): < 5.30

SMILES: O=C(NCC1(CNc2nc3ccccc3[nH]2)CC1)c1cc(Cl)cc(Cl)c1
pIC50 (Plasmodium falciparum [1]): 5.99

SMILES: O=C(NCCCNc1nc2ccccc2[nH]1)c1ccccc1Cl
pIC50 (Plasmodium falciparum [1]): 5.98

SMILES: O=C(O)c1cccc(C(=O)NCCCNc2nc3ccccc3[nH]2)c1
pIC50 (Plasmodium falciparum [1]): < 5.30

SMILES: O=C(NCCCNc1nc2ccccc2[nH]1)c1cccc(Cl)c1Cl
pIC50 (Plasmodium falciparum [1]): 5.47

SMILES: O=C(NCCCNc1nc2c(F)cccc2[nH]1)c1cc(Cl)cc(Cl)c1
pIC50 (Plasmodium falciparum [1]): 6.52

SMILES: O=C(NCCCNc1nc2ccccc2[nH]1)C1CCC(CO)CC1 (stereo unspecified)
pIC50 (Plasmodium falciparum [1]): < 5.30

SMILES: O=C(NCCCNc1nc2ccccc2[nH]1)c1ccccn1
pIC50 (Plasmodium falciparum [1]): < 5.30

SMILES: O=C(NCCCNc1nc2ccccc2[nH]1)c1c(Cl)cccc1Cl
pIC50 (Plasmodium falciparum [1]): < 5.30

SMILES: O=C(NCC(O)CNc1nc2ccccc2[nH]1)c1cc(Cl)cc(Cl)c1 (stereo unspecified)
pIC50 (Plasmodium falciparum [1]): 5.86

SMILES: Cc1ccc(C(=O)NCCCNc2nc3ccccc3[nH]2)o1
pIC50 (Plasmodium falciparum [1]): 5.65

SMILES: O=C(NCCCNc1nc2ccccc2[nH]1)c1cc(Cl)cc(Cl)c1
pIC50 (Plasmodium falciparum [6]): 5.99
solubility kinetic [2]: 239 µM (≈ 86.8 µg/mL)
solubility [8]: > 100 µg/mL
inhibition (Plasmodium falciparum [9]): Active
pIC50 (Plasmodium falciparum [1]): 7.03
clearance [10]: 39.7 mL/min/kg
CC50 [5]: 36.3 µM
Activity (Plasmodium falciparum [11]): Active
bioavailability [12]: 81%
pIC50 (Plasmodium falciparum [7]): 6.39

SMILES: O=C(NCCCNc1nc2ccncc2[nH]1)c1cc(Cl)cc(Cl)c1
pIC50 (Plasmodium falciparum [1]): 5.97

SMILES: CC(CCNC(=O)c1cc(Cl)cc(Cl)c1)Nc1nc2ccccc2[nH]1 (stereo unspecified)
pIC50 (Plasmodium falciparum [1]): 5.80

SMILES: O=C(NCCCNc1nc2ccccc2[nH]1)c1ccc(Cl)c(Cl)c1
pIC50 (Plasmodium falciparum [1]): 6.77

SMILES: O=C(NCCCNc1nc2ccccc2[nH]1)c1cc(Cl)c(O)c(Cl)c1
pIC50 (Plasmodium falciparum [1]): < 5.30

SMILES: O=C(c1cc(Cl)cc(Cl)c1)N1CCN(c2nc3ccccc3[nH]2)CC1
pIC50 (Plasmodium falciparum [1]): 5.60
